Scp1 inh – Scp-1 phosphatase inhibitors, primary screen, biochemical, colorimetric, uHTS; Carboxy-terminal domain RNA polymerase II polypeptide A small phosphatase 1 (Homo …; Recombinant Scp1, phosphopeptide, malachite green phosphate absorbance; inhibition, % at 20 µM; actives 0.88% (n = 340,000);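 active = inhibition above about 50% at 20 µM, limit read from the data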;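 note: plate controls were DMSO wells with enzyme for no effect and wells lacking enzyme for full effect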
Target sequence (Q9GZU7 76-261 limits assumed): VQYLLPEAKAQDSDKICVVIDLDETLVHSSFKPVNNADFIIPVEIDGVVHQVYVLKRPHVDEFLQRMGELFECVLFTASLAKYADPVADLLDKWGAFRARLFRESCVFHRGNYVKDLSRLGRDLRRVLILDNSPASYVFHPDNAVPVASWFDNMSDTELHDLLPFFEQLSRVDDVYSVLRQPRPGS
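Times: enzyme reaction 45 min at room temperature, colour 5 min, stabilisation 30 min. Material: SCP-1 catalytic fragment, aa 76-261. Medium: Acidic Tris acetate buffer with magnesium and detergent. Signal: colorimetric free-phosphate detection, absorbance 630 nm. Read-out basis: % inhibition of SCP-1 phosphate liberation. Reagent: Phosphorylated 17-residue peptide substrate.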
SUMO1 PPI mod – modulators of SUMO1 protein-protein interactions, primary screen, biochemical, uHTS. inhibition, % at 20 µM. actives 0.33% (n = 360,000). SUMO1 binding to a labelled peptide, TR-FRET, 1 h. Small ubiquitin-related modifier 1 (Homo sapiens), P63165; in the data active = inhibition above about 37%
Target sequence (P63165 whole entry, looked up): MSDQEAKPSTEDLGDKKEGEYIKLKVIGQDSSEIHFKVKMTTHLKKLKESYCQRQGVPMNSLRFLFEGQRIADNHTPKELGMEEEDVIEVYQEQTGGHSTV
DNMT1 block – human DNMT1 methyltransferase inhibitors, primary screen, biochemical, molecular beacon, fluorescence, HinP1I cleavage, uHTS; inhibition (reported as % activation of signal), % at 10 µM; AID 588458, 2011; actives 0.83% (n = 360,000); DNA (cytosine-5)-methyltransferase 1 (Homo sapiens), P26358; in the data active = inhibition above about 50%
STEP block – STEP phosphatase inhibitors, primary screen, biochemical, fluorescence intensity, uHTS; Tyrosine-protein phosphatase non-receptor type 5 (Homo sapiens), P54829; recombinant STEP, OMFP fluorogenic substrate; inhibition, % at 20 µM; actives 0.25% (n = 360,000);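 active = inhibition at 20 µM, scaled per plate between control wells, above about 37%, limit read from the data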;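 note: 0% = DMSO with enzyme and substrate and 100% = substrate only without enzyme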
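Test system: STEP tyrosine phosphatase / Reagent: OMFP at 25 µM / Doses: 20 µM, 1% DMSO / Read-out: percent inhibition scaled to no-enzyme and uninhibited-enzyme controls, plate-pattern corrected / Detection: FITC-channel fluorescence of OMFP product / Medium: Bis-Tris buffer pH 6.0, 2.5 mM DTT, 0.005% Tween 20 / Schedule: 20 min at room temperature, dark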
SUMO HTRF inh – inhibitors of in vitro SUMOylation cascade, primary screen, biochemical, HTRF, uHTS; HTRF SUMOylation assay, SAE1/SAE2 + UBC9; inhibition, % at 35 µM; actives 0.36% (n = 290,000); AID 2006, 2009; in the data active = inhibition above about 50%, passing the limit was not always enough; inconclusive = no clear call, values can overlap the other calls
LMPTP block – LMPTP phosphatase inhibitors, primary screen, biochemical, fluorescence intensity, uHTS; Low molecular weight phosphotyrosine protein phosphatase (Homo sapiens), P24666; recombinant LMPTP-A, OMFP fluorogenic substrate; inhibition, % at 20 µM; actives 0.22% (n = 360,000); AID 651560, 2012;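 active = compounds that cut the enzyme signal by at least half of the control window in the single-dose screen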;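 note: plate controls were DMSO wells with enzyme plus substrate for no effect and substrate without enzyme for full effect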
Target sequence (P24666 whole entry, looked up): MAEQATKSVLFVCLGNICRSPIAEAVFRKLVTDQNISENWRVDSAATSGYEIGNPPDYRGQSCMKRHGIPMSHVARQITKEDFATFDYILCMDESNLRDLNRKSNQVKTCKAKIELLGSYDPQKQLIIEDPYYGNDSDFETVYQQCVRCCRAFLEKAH
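Assay system: LMPTP-A phosphatase enzyme | Input: 0.625 nM enzyme | Also added: Fluorogenic phosphatase substrate OMFP at 400 µM final | Compound dosing: One test concentration per compound, 20 µM, with 3% DMSO overall | Schedule: 50 min enzyme reaction at room temperature, protected from light | Signal: Fluorescence intensity | Benchmarks: no-enzyme and uninhibited controls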
Scp1 confirm – Scp-1 phosphatase inhibitors, retest, confirmation, biochemical, colorimetric, single concentration; shares compounds with Scp1 inh; recombinant SCP-1 catalytic domain, phosphate release, malachite green absorbance; inhibition, % at 20 µM; actives 61% (n = 2,500); AID 540281, 2011;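 note: plate controls were DMSO with enzyme for no effect and buffer wells lacking enzyme for full effect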
Scp-1 MG ctr – colorimetric readout interference by compounds, confirmation, artefact control for Scp-1 inhibitor project, biochemical, single concentration. shares compounds with Scp1 inh. Colorimetric interference counterscreen, malachite green absorbance 630 nm. apparent inhibition (interference), % at 20 µM. 2,500 tested, under 10 active. AID 540313, 2011;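 note: compounds added after enzyme reaction finished so only phosphate colour detection is probed; plate controls were DMSO wells with completed Scp-1 reaction for no effect and substrate wells lacking enzyme for full effect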
Scp-1 Tm shift – Scp-1 binding by thermal shift, confirmation, orthogonal assay for Scp-1 inhibitor project, biophysical, differential scanning fluorimetry. shares compounds with Scp1 inh. Recombinant SCP1, Sypro Orange thermal shift Tm. thermal shift relative to vanadate control, % at 40 µM. actives 25% (n = 1,500);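 active = substances whose mean melting-temperature shift, as a percentage of the reference inhibitor's shift, reaches about 5.3%, limit read from the data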;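 note: 0% = Tm of DMSO wells and 100% = Tm with sodium orthovanadate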
DNMT1 confirm – DNMT1 methyltransferase inhibitor retest, confirmation, biochemical, molecular beacon, fluorescence, single concentration. inhibition, % at 10 µM. actives 8% (n = 2,300). DNMT1 molecular beacon HinP1I cleavage. AID 602385, 2012. shares compounds with DNMT1 block;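 active = average inhibition of at least 30% in the single-concentration confirmation test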
DNMT1 interf – counter-screen for DNMT1 inhibitors: spectral interference | activation (fluorescence interference), % at 10 µM | actives 1% (n = 2,300) | shares compounds with DNMT1 block | DNMT1 molecular beacon spectral interference counterscreen, fluorescence 485/520 | AID 602387;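 active = activation of at least 30% at 10 µM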;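 note: DNMT1 catalytic domain with a HinP1I cleavage step and a FAM/dabcyl DNA beacon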
STEP inh conf – STEP phosphatase inhibitor hit confirmation, biochemical, fluorescence intensity, single concentration; shares compounds with STEP block; recombinant STEP, OMFP fluorogenic substrate; inhibition, % at 20 µM; actives 32% (n = 520); AID 623866, 2012; call rule not given here;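 note: 0% = enzyme with substrate plus DMSO and 100% = substrate without enzyme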
Active calls of the source: *; ? = inconclusive; nt = no result given. Compounds with a hit are over-represented: about 1.9% of the library has one in this group of screens.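 Rule for the calls, unless noted: active = inhibition of at least 30% at 20 µM; inactive = the rest.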

SMILES	Scp1 inh	SUMO1 PPI mod	DNMT1 block	STEP block	SUMO HTRF inh	LMPTP block	Scp1 confirm	Scp-1 MG ctr	Scp-1 Tm shift	DNMT1 confirm	DNMT1 interf	others
O=C(COc1ccccc1)NCc1ccco1	-3.8	0.2	3.3	1.9	nt	-2.0	nt	nt	nt	nt	nt
COc1ccc(C(=O)NCC(=O)Nc2ccc(-c3ccccc3)cc2)cc1	94.9*	3.7	53.0*	11.7	38.8	22.7	84.0*	-8.2	-20.4	0.6	-4.3
Cc1ccccc1NC(=O)C[n+]1cc(-c2ccccc2)n2c1CCC2	-1.2	3.0	-0.7	-2.1	11.9	-3.4	nt	nt	nt	nt	nt
O=C1COc2ccc(C(=O)COC(=O)/C=C/c3ccco3)cc2N1	59.0*	-12.6	57.0*	8.0	nt	16.2	56.8*	-10.1	-14.5	4.6	3.4
Cc1csc(NC(=O)c2cc(-c3ccco3)nc3ccccc23)n1	70.0*	12.7	95.7*	1.1	27.2	27.9	52.8*	-15.3	10.9*	12.2	-1.8
O=C(c1ccc(S(=O)(=O)Nc2ccccc2)cc1)N1CCC1	-2.8	12.0	-0.5	-3.8	nt	-2.6	nt	nt	nt	nt	nt
Cc1cc(C)n(CCCNC(=O)C2CC(=O)N(Cc3ccccc3)C2)n1 (stereo not drawn)	-3.4	-1.7	-4.7	-1.7	nt	-4.1	-2.5	-3.5	nt	nt	nt
Cc1cc(=O)oc2cc(NC(=O)c3ccc(OC(F)F)cc3)ccc12	87.1*	-0.6	28.3	84.3*	24.4	41.2	79.5*	-11.8	-5.6	nt	nt	STEP inh conf=12.6
CSCC[C@H](NS(=O)(=O)c1ccc(C(C)=O)cc1)c1nnc2ccccn12	61.2*	0.1	55.2*	54.9*	10.2	2.9	63.9*	-4.3	-12.9	5.9	0.3
CCOc1cc(-c2ccccc2)nc2c1CN(S(=O)(=O)c1ccc(C)cc1)C(c1cccc(Cl)c1)C2 (stereo not drawn)	nt	3.8	nt	nt	nt	2.0	nt	nt	nt	nt	nt
COc1ccc(OC)c(S(=O)(=O)N2CCCC(N3CCN(c4ccccc4)CC3)C2)c1 (stereo not drawn)	-10.3	4.3	12.3	-0.1	3.2	-0.1	nt	nt	nt	nt	nt
Cc1cc(=O)oc2cc(NC(=O)c3cccc(F)c3)ccc12	62.8*	13.2	58.3*	91.4*	28.9	29.6	35.4*	-17.0	-28.2	0.3	-0.3	STEP inh conf=14.8
CC1CCN(C(=O)c2cc3ccccc3cc2O)CC1	-9.2	-3.0	-0.5	2.2	3.8	-0.4	nt	nt	nt	nt	nt

Assay outcomes from PubChem BioAssay.
